According to ChEMBL document CHEMBL1142137 (Antimicrob Agents Chemother, 2007):
≈ marks a conversion by molar mass, not a printed value.

Assays:
Mus musculus [1] = experiment: Effect on survival of Swiss mouse infected with penicillin-susceptible Streptococcus pneumoniae P-52181 at 15 mg/kg, sc
[2] = AUC in leukopenic mouse with renal failure at 25 mg/kg, sc; assay type: ADME, organism-based; parameters: dose 25 mg/kg, route subcutaneous; conditions: plasma
Summary of the method: (§1)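 Uninfected female Swiss mice (6-7 weeks) made leukopenic with cyclophosphamide (150 mg/kg i.p. […] from 4 days pre-challenge) and given uranyl nitrate 6 mg/kg i.p. once, 4 days earlier. […] AUC0-24 by trapezoid method from one-compartment fit.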

Streptococcus pneumoniae [3] = experiment: Antibacterial activity against penicillin-susceptible Streptococcus pneumoniae P-52181
Streptococcus pneumoniae [4] = experiment: Antibacterial activity against penicillin-resistant Streptococcus pneumoniae P-54988; assay type: functional
Summary of the method: (§2)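 Tube dilution in Mueller-Hinton infusion broth with 5% sterile horse serum, using twofold antibiotic dilutions. Tubes were incubated 18 h at 37°C in 10% CO2-air. MIC was the lowest concentration with no turbidity visible to the naked eye.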

[5] = Half life in human at 1 g, po; assay type: ADME, organism-based; conditions: in vivo
Mus musculus [6] = experiment: Effect on survival of Swiss mouse infected with penicillin-resistant Streptococcus pneumoniae P-12698 at 25 mg/kg, sc; assay type: functional; conditions: route subcutaneous
Summary of the method: (§3)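 Female Swiss albino mice, 6-7 weeks old, made leukopenic with cyclophosphamide 150 mg/kg ip daily ×3 from 4 days before challenge. Renal failure from one uranyl nitrate 6 mg/kg ip dose 4 days before challenge. Intratracheal inoculum of ~10^7 log-phase CFU under pentobarbital. […] 12-15 mice/group; deaths recorded daily for 10 days; Mantel-Haenszel comparison.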

Mus musculus [7] = experiment: T>MIC in leukopenic mouse with renal failure at 25 mg/kg, sc; assay type: ADME, organism-based; parameters: dose 25 mg/kg, route subcutaneous; conditions: in vivo
[8] = Cmax in leukopenic mouse with renal failure at 25 mg/kg, sc after 0.5 hrs; assay type: ADME, organism-based; parameters: dose 25 mg/kg, route subcutaneous; conditions: in vivo
[9] = Cmax in leukopenic mouse with renal failure at 15 mg/kg, sc after 0.5 hrs; assay type: ADME, organism-based; parameters: dose 15 mg/kg, route subcutaneous; conditions: in vivo
Streptococcus pneumoniae [10] = experiment: Antibacterial activity against penicillin-resistant Streptococcus pneumoniae P-12698; assay type: functional
Summary of the method: as §2

[11] = AUC in leukopenic mouse with renal failure at 7 mg/kg, sc; assay type: ADME, organism-based; parameters: dose 7 mg/kg, route subcutaneous; conditions: plasma
Summary of the method: as §1

[12] = AUC in human at 1 g, po; assay type: ADME, organism-based; conditions: plasma
Mus musculus [13] = experiment: T>MIC in leukopenic mouse with renal failure at 15 mg/kg, sc; assay type: ADME, organism-based; parameters: dose 15 mg/kg, route subcutaneous; conditions: in vivo
[14] = Half life in leukopenic mouse with renal failure at 15 mg/kg, sc; assay type: ADME, organism-based; parameters: dose 15 mg/kg, route subcutaneous; conditions: in vivo
Summary of the method: (§4)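 Terminal t1/2 = ln 2/kel, kel from least-squares slope of linear portions of log concentration-time curve; data fitted to one-compartment open model, zero-order absorption, first-order elimination.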

Mus musculus [15] = experiment: Effect on survival of Swiss mouse infected with penicillin-resistant Streptococcus pneumoniae P-15986 at 15 mg/kg, sc; assay type: functional; conditions: route subcutaneous
Summary of the method: as §3

Mus musculus [16] = experiment: T>MIC in leukopenic mouse with renal failure at 7 mg/kg, sc; assay type: ADME, organism-based; parameters: dose 7 mg/kg, route subcutaneous; conditions: in vivo
Mus musculus [17] = experiment: Effect on survival of Swiss mouse infected with penicillin-resistant Streptococcus pneumoniae P-12698 at 15 mg/kg, sc; assay type: functional; conditions: route subcutaneous
Summary of the method: as §3

[18] = Half life in leukopenic mouse with renal failure at 7 mg/kg, sc; assay type: ADME, organism-based; parameters: dose 7 mg/kg, route subcutaneous; conditions: in vivo
Summary of the method: as §4

Streptococcus pneumoniae [19] = experiment: Antibacterial activity against penicillin-resistant Streptococcus pneumoniae P-15986; assay type: functional
Summary of the method: as §2

[20] = Cmax in leukopenic mouse with renal failure at 7 mg/kg, sc after 0.5 hrs; assay type: ADME, organism-based; parameters: dose 7 mg/kg, route subcutaneous; conditions: in vivo
[21] = Cmax in human at 1 g, po after 0.5 hrs; assay type: ADME, organism-based; parameters: dose 1 g, route oral; conditions: in vivo
[22] = Half life in leukopenic mouse with renal failure at 25 mg/kg, sc; assay type: ADME, organism-based; parameters: dose 25 mg/kg, route subcutaneous; conditions: in vivo
Summary of the method: as §4

[23] = AUC in leukopenic mouse with renal failure at 15 mg/kg, sc; assay type: ADME, organism-based; parameters: dose 15 mg/kg, route subcutaneous; conditions: plasma
Summary of the method: as §1

Mus musculus [24] = experiment: Effect on survival of Swiss mouse infected with penicillin-resistant Streptococcus pneumoniae P-54988 at 15 mg/kg, sc; assay type: functional; conditions: route subcutaneous
Summary of the method: as §3

Question: For `CC1(C)S[C@@H]2[C@H](NC(=O)[C@H](N)c3ccc(O)cc3)C(=O)N2[C@H]1C(=O)O` [AMOXICILLIN], which survival at 15 mg/kg (Mus musculus [1]) is on record?
Answer: 83%

Question: And the AUC [2]?
Answer: 227000 ng·h/mL

Question: What about the MIC (Streptococcus pneumoniae [3]) of the same compound?
Answer: 0.03 µg/mL (≈ 0.0821 µM)

Question: And the MIC (Streptococcus pneumoniae [4])?
Answer: 2 µg/mL (≈ 5.47 µM)

Question: What about the half-life [5] of the same compound?
Answer: 1.5 h

Question: And the survival at 25 mg/kg (Mus musculus [6])?
Answer: 57%

Question: What about the “T>MIC” value (Mus musculus [7]) of the same compound?
Answer: 8 h

Question: What about the Cmax [8] of the same compound?
Answer: 85000 ng/mL

Question: What about the Cmax [9] of the same compound?
Answer: 28000 ng/mL

Question: And the MIC (Streptococcus pneumoniae [10])?
Answer: 2 µg/mL (≈ 5.47 µM)

Question: And the AUC [11]?
Answer: 46000 ng·h/mL

Question: What about the AUC [12] of the same compound?
Answer: 68000 ng·h/mL

Question: And the “T>MIC” value (Mus musculus [13])?
Answer: 4 h

Question: And the half-life [14]?
Answer: 1.6 h

Question: And the survival at 15 mg/kg (Mus musculus [15])?
Answer: 82%

Question: And the “T>MIC” value (Mus musculus [16])?
Answer: 4 h

Question: And the survival at 15 mg/kg (Mus musculus [17])?
Answer: 50%

Question: And the half-life [18]?
Answer: 1.6 h

Question: What about the MIC (Streptococcus pneumoniae [19]) of the same compound?
Answer: 4 µg/mL (≈ 10.9 µM)

Question: What about the Cmax [20] of the same compound?
Answer: 13000 ng/mL

Question: And the Cmax [21]?
Answer: 19000 ng/mL

Question: What about the half-life [22] of the same compound?
Answer: 1.7 h

Question: And the AUC [23]?
Answer: 80000 ng·h/mL

Question: And the survival at 15 mg/kg (Mus musculus [24])?
Answer: 81%
